Published values collected from several papers.
Protocols differ between the studies behind these lines.
Target: Adenosine receptor A2a (ADORA2A, Homo sapiens, UniProt P29274)

Compound | effect on | technique | tested at | notes | inhibition
O=C(c1ccc(F)cc1)N(Cc1ccccc1)C1CCCCC1 | cell-free assay |  | 10 µM |  | 5%
C#CCNc1nc(Cl)nc2c1ncn2[C@H]1[C@H](O)[C@H](O)[C@]2(C(=O)NC)C[C@H]12 | ligand displacement | radioligand | 10 µM | cell membranes | 23%
O=C(Nc1ccc(S(=O)(=O)N2CCC(Cl)CC2)cc1)c1ccc([N+](=O)[O-])o1 | ligand displacement | radioligand | 10 µM |  | 8%
c1ccc(N2CCN(CCc3ccc4oc(-c5ccco5)nc4c3)CC2)cc1 | ligand displacement | radioligand | 10 µM | cell membranes | 3%
CCN(Cc1ccccc1C(F)(F)F)C(=O)C1CCN(S(=O)(=O)c2ccc3[nH]ncc3c2)CC1 | ligand displacement | radioligand | 10 µM |  | 3%
Nc1nc[nH]c(=O)c1Cl | ligand displacement | radioligand | 30 µM | cell membranes | 23%
C=CN1CCCn2c1nc1c2c(=O)n(C)c(=O)n1C | ligand displacement | radioligand | 10 µM | cell membranes | 29%
c1coc(-c2nc3ccc(CN4CCCCC4)cc3o2)c1 | ligand displacement | radioligand | 10 µM | cell membranes | 5%
COc1cc(NC(C)=O)c(Cl)cc1C(=O)Nc1nccs1 | cell-free assay |  | 10 µM |  | 39.7%
Ic1cccc2cnccc12 | ligand displacement | radioligand | 10 µM |  | 8%
O=C1N=C(N2CCCCN2)S/C1=C\c1ccc(F)cc1O | ligand displacement | radioligand | 10 µM |  | 10%
CC(C)(C)OC(=O)N1CCN(CC(=O)Nc2ccc3oc(-c4ccco4)nc3c2)CC1 | ligand displacement | radioligand | 10 µM | cell membranes | 25%
